A short description of series [1]: Solubility of the compound in water. It counts as physicochemical.
The nature of series [2]: Ratio of drug level in brain to plasma in Sprague-Dawley rat at 10 mg/kg, po and iv after 0.75 to 3 hrs by LC-MS/MS analysis. The settings on record: read-out: BPR. In kind it is ADME, organism-based. Further details: dose 10 mg/kg, route oral. Summed up: (§1)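 Brain (µg/mg) and plasma (µg/mL) levels were measured after oral dosing, with three rats per time point. The b/p ratio was the mean of the nine individual ratios.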

Series [3] can be described thus: Tmax in Sprague-Dawley rat at 10 mg/kg, po and iv by LC-MS/MS analysis. Further details: dose 10 mg/kg, route oral. In kind it is ADME, organism-based. The settings on record: in vivo. Summed up: (§2)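 Rats were given the compound both IV and PO in a routine PK study. Tmax came from the PO arm and Vss from the IV arm.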
Series [4] relates to Rattus norvegicus. The series can be described thus: Inhibition of RAMH-induced dipsogenia in po dosed Sprague-Dawley rat administered 30 mins prior to RAMH challenge measured up to 20 mins. It counts as functional. The following applies: read-out: MED. Summed up: (§3)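 Rats given compound orally 0.5 h (or, for duration of action, at selected times up to 6 h) before RAMH 10 mg/kg SC; water consumed over 20 min measured. Screening doses 1 or 0.3 mg/kg PO, also 0.1 mg/kg; duration study at 0.6 mg/kg PO. MED = minimum dose fully inhibiting drinking; means ± SEM.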

Series [5] in a line: Oral bioavailability in Sprague-Dawley rat at 10 mg/kg by LC-MS/MS analysis. In kind it is ADME, organism-based. The settings on record: in vivo. In short, it runs like this:
(§4)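 Rat PK after IV and PO dosing; plasma Cmax, Tmax, IV half-life and Vss determined; oral bioavailability from AUCpo/AUCiv. Metabolite exposure determined after a 3 mg/kg PO parent dose.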

Series [6] in a line: Half life in Sprague-Dawley rat at 10 mg/kg, iv by LC-MS/MS analysis. In kind it is ADME, organism-based. Further details: dose 10 mg/kg, route intravenous. The settings on record: in vivo. In short, it runs like this:
as §4

Series [7] can be described thus: Cmax in Sprague-Dawley rat plasma at 10 mg/kg, po and iv by LC-MS/MS analysis. In kind it is ADME, organism-based. Further details: dose 10 mg/kg, route oral. Summed up: as §4
For series [8], the system named is Rattus norvegicus. The series can be described thus: Volume of distribution at steady state in Sprague-Dawley rat at 10 mg/kg, po and iv by LC-MS/MS analysis. It counts as ADME, organism-based. Further details: dose 10 mg/kg, route oral. The settings on record: in vivo. In short, it runs like this:
as §2

In series [9] the target is Histamine H3 receptor (Rattus norvegicus, UniProt Q9QYN8). The series can be described thus: Displacement of N-[3H]-methylhistamine from histamine H3 receptor in rat cortex membranes. It counts as cell membranes, Membrane.
Histamine H3 receptor, sequence (Q9QYN8 whole entry): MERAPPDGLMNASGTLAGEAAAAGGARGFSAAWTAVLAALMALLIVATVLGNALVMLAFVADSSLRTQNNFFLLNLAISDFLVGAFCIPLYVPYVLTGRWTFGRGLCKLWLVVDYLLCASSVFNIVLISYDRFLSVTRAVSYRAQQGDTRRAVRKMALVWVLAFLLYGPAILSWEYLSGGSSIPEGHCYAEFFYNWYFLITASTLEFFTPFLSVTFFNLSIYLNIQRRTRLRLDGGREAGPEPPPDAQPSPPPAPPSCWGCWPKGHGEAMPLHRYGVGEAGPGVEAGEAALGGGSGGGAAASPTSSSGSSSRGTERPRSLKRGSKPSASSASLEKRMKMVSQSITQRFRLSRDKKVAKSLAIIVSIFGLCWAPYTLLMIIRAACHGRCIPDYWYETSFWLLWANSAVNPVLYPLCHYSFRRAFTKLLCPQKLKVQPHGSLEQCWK
In series [10] the target is Voltage-gated inwardly rectifying potassium channel KCNH2 (Homo sapiens, UniProt Q12809). The series can be described thus: Inhibition of human ERG by patch-clamp assay. (In general: In patch-clamp work, channel activity is measured electrically.)
Voltage-gated inwardly rectifying potassium channel KCNH2, sequence (Q12809 whole entry): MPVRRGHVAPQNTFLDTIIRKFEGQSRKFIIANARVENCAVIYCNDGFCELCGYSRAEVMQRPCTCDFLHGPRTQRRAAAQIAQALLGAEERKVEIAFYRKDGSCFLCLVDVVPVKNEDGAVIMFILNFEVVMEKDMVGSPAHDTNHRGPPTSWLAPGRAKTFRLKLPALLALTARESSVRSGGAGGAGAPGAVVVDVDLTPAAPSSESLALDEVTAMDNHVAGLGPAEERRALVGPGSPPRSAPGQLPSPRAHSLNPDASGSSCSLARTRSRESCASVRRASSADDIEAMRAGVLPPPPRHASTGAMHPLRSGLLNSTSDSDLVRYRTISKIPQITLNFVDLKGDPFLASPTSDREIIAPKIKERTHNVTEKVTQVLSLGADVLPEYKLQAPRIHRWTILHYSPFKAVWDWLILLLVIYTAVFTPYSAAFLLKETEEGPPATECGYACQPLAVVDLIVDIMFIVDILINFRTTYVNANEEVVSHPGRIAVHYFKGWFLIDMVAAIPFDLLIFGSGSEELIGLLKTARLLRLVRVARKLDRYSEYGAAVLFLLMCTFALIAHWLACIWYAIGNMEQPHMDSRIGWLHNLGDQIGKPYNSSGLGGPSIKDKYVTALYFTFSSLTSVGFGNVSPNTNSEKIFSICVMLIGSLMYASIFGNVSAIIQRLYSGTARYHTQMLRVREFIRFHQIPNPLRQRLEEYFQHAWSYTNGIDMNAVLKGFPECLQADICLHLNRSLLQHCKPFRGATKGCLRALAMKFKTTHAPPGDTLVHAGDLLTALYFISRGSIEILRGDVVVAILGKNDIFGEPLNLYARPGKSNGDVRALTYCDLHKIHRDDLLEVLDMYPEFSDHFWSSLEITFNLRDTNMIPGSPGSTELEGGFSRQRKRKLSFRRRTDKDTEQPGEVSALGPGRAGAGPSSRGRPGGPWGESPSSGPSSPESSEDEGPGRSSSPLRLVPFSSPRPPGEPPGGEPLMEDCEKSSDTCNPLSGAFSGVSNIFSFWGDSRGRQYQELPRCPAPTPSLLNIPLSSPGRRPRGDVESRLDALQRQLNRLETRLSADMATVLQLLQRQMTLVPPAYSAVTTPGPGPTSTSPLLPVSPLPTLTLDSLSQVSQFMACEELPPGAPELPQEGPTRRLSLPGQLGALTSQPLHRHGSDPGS
The target of series [11] is hERG (KCNH2) (Homo sapiens, UniProt Q12809). The series can be described thus: Inhibition of human ERG at 3 uM by patch-clamp assay.
hERG (KCNH2), sequence (Q12809 whole entry): as above
Series [12] concerns Rattus norvegicus. The experiment in a line: Inhibition of RAMH-induced dipsogenia in Sprague-Dawley rat at 0.6 mg/kg, po administered 6 hrs prior to RAMH challenge measured up to 20 mins. It counts as functional. In short, it runs like this: as §3
The subject of series [13] is Rattus norvegicus. The experiment in a line: Inhibition of RAMH-induced dipsogenia in Sprague-Dawley rat at 0.6 mg/kg, po administered 1 hr prior to RAMH challenge measured up to 20 mins. It counts as functional, organism-based. Further details: dose 0.6 mg/kg. Summed up: as §3
In series [14] the test system is Rattus norvegicus. The series can be described thus: Inhibition of RAMH-induced dipsogenia in Sprague-Dawley rat at 0.1 mg/kg, po administered 30 mins prior to RAMH challenge measured up to 20 mins. In kind it is functional, organism-based. Further details: dose 0.1 mg/kg. In short, it runs like this: as §3
Series [15] relates to Rattus norvegicus. The series can be described thus: Inhibition of RAMH-induced dipsogenia in Sprague-Dawley rat at 0.6 mg/kg, po administered 30 mins prior to RAMH challenge measured up to 20 mins. It counts as functional, organism-based. Further details: dose 0.6 mg/kg. Summed up:
as §3

Series [16] is described as follows: Tmax in Sprague-Dawley rat at 3 mg/kg, po and iv by LC-MS/MS analysis. In kind it is ADME, organism-based. Further details: dose 3 mg/kg, route oral. The following applies: in vivo. In short, it runs like this: as §2
Series [17] in a line: Cmax in Sprague-Dawley rat plasma at 3 mg/kg, po and iv by LC-MS/MS analysis. Further details: dose 3 mg/kg, route oral. In kind it is ADME, organism-based. In short, it runs like this:
as §4

The nature of series [18]: Ratio of drug level in brain to plasma in Sprague-Dawley rat at 3 mg/kg, po and iv after 0.75 to 3 hrs by LC-MS/MS analysis. It counts as ADME, organism-based. Further details: dose 3 mg/kg, route oral. The settings on record: read-out: BPR. In short, it runs like this: as §1
The test system of series [19] is Rattus norvegicus. The experiment in a line: Volume of distribution at steady state in Sprague-Dawley rat at 3 mg/kg, po and iv by LC-MS/MS analysis. It counts as ADME, organism-based. The settings on record: in vivo. Further details: dose 3 mg/kg, route oral. Summed up:
as §2

A short description of series [20]: Oral bioavailability in Sprague-Dawley rat at 3 mg/kg by LC-MS/MS analysis. It counts as ADME, organism-based. The settings on record: in vivo. In short, it runs like this: as §4
Series [21] in a line: Half life in Sprague-Dawley rat at 3 mg/kg, iv by LC-MS/MS analysis. It counts as ADME, organism-based. Further details: dose 3 mg/kg, route intravenous. The following applies: in vivo. Summed up: as §4

The values below come from ChEMBL document CHEMBL1932985, “Identification of biaryl sulfone derivatives as antagonists of the histamine H₃ receptor: discovery of (R)-1-(2-(4'-(3-methoxypropylsulfonyl)biphenyl-4-yl)ethyl)-2-methylpyrrolidine (APD916)” (Bioorg Med Chem Lett, 2012).

Calls of active or inactive are those of the source.

Take `COCCS(=O)(=O)c1ccc(-c2ccc(CCN3CCC[C@H]3C)cc2)cc1.Cl`: the solubility (as a rule, how much of the substance goes into solution per volume) in [1] was over 30 mg/mL.

As to `C[C@@H]1CCCN1CCc1ccc(-c2ccc(S(C)(=O)=O)cc2)cc1`, the Kp in [2] turned out to be 3.03. Also, the time of peak concentration (Tmax) – broadly, the time from dosing to the highest level – in series [3] came to 4 h. The minimal effective dose in series [4] was 0.3 mg/kg. Further, the bioavailability – broadly, the share of a dose that reaches the circulation, judged against a reference dose that is usually intravenous – in series [5] was 100%. Moreover, the half-life (commonly the time needed for the level to fall by half in the phase considered) in [6] was 216 min. Also, the concentration in [7] peaked (Cmax) at 218 ng/mL. The molecule also gave a Vdss in series [8] of 19.8 L/kg. Further, the Ki (as a rule, the equilibrium dissociation constant of an inhibitor or competing ligand from its target) in series [9] is 1.3 nM.

In series [9], `COCS(=O)(=O)c1ccc(-c2ccc(CCN3CCC[C@H]3C)cc2)cc1` showed a Ki of 2.44 nM.

In [9], `C[C@@H]1CCCN1CCc1ccc(-c2ccc(S(=O)(=O)C3CCCC3)cc2)cc1` gave a Ki of 1 nM.

With `COCCS(=O)(=O)c1ccc(-c2ccc(CCN3CCC[C@H]3C)cc2)cc1` [listing 1 of 2 here], the Kp in series [2] was 1.73. In series [3], the Tmax is 0.3 h. In addition, the minimal effective dose in [4] was found to be 0.3 mg/kg. Further, in [5], the bioavailability stood at 68.5%. The same molecule had a half-life in [6] of 42 min. Also, the half-maximal inhibitory concentration (IC50) – broadly, the midpoint of a concentration-inhibition curve – in series [10] came out at 7.4 µM. In addition, in series [7], the highest level (Cmax) was 184 ng/mL. Further, in [8], the Vdss was found to be 7.6 L/kg. This molecule had a Ki in [9] of 1.4 nM. Besides, the inhibition (usually the drop in the measured response relative to a control, in per cent) at 3 µM in [11] was 29%. In addition, in [12], the inhibition in vivo – broadly, how much of the control response was suppressed – at 0.6 mg/kg was under 20%.

The molecule `COCCS(=O)(=O)c1ccc(-c2ccc(CCN3CCC[C@@H]3C)cc2)cc1` showed a Ki in [9] of 13.2 nM.

As to `COCCS(=O)(=O)c1ccc(-c2ccc(CCN3CCC[C@H]3C)cc2)cc1` [listing 2 of 2 here], the inhibition entry in [13] and in series [15] was “Active” each time. The inhibition result in series [14] was “inactive”.

`COCCCS(=O)(=O)c1ccc(-c2ccc(CCN3CCC[C@H]3C)cc2)cc1.O=C(O)CC(O)(CC(=O)O)C(=O)O` registered a solubility in series [1] of over 150 mg/mL.

Take `C[C@@H]1CCCN1CCc1ccc(-c2ccc(S(=O)(=O)CCCO)cc2)cc1`: the minimal effective dose in [4] stood at 1 mg/kg. In [10], the IC50 is over 30 µM. For the same molecule, the affinity in series [9] corresponds to a Ki of 0.8 nM.

As for `C[C@@H]1CCCN1CCc1ccc(-c2ccc(S(=O)(=O)CC3CCOCC3)cc2)cc1`, in series [4], the minimal effective dose was found to be 0.3 mg/kg. The molecule also returned a Ki in [9] of 0.17 nM.

The molecule `CC(C)S(=O)(=O)c1ccc(-c2ccc(CCN3CCC[C@H]3C)cc2)cc1` registered a Ki in series [9] of 2.65 nM.

Turning to `C[C@@H]1CCCN1CCc1ccc(-c2ccc(S(=O)(=O)C3CCOCC3)cc2)cc1`, the minimal effective dose in series [4] was 1 mg/kg. This molecule had a Ki in series [9] of 1.1 nM.

As for `CCS(=O)(=O)c1ccc(-c2ccc(CCN3CCC[C@H]3C)cc2)cc1`, in series [4], the minimal effective dose is 0.3 mg/kg. Further, the Tmax in series [16] was found to be 18 min. Also, the Cmax (commonly the maximum level reached in the sampled fluid or tissue) in [17] was determined as 57 ng/mL. For the same molecule, the Kp in [18] came to 1.75. The molecule further gave a Vdss in [19] of 14.3 L/kg. Further, the bioavailability in series [20] is 46%. The molecule further had a half-life in series [21] of 84 min. The Ki in series [9] was found to be 0.9 nM.

On to `CCOCCS(=O)(=O)c1ccc(-c2ccc(CCN3CCC[C@H]3C)cc2)cc1`, for which the minimal effective dose in series [4] amounted to 0.3 mg/kg. Moreover, in [9], the Ki stood at 1 nM. Moreover, testing at 3 µM in [11] gave an inhibition of 45%.

Take `C[C@@H]1CCCN1CCc1ccc(-c2ccc(S(=O)(=O)Cc3ccccc3)cc2)cc1`: in [9], the Ki is 0.6 nM. In series [11], the inhibition at 3 µM was determined as 95%.

Turning to `C[C@@H]1CCCN1CCc1ccc(-c2ccc(S(=O)(=O)CC3CCCCO3)cc2)cc1` (some centres undefined), the affinity in [9] corresponds to a Ki of 0.2 nM.
